The text below walks through data of ChEMBL document CHEMBL5143677, “Small molecule NSAID derivatives for impairing powerhouse in cancer cells” (Bioorg Med Chem, 2022).

Active and inactive are the calls of the source. No cut-off for these calls is given here.

In data set [1] the test system is MCF7. In words: Induction of ROS generation in human MCF7 cells assessed as increase in green fluorescence measured after 24 hrs by H2DCFDA dye based confocal microscopy relative to control. The class given is functional. The procedure, abridged: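 After 24 h treatment, MCF7 cells stained with H2DCFDA, which reacts with sub-cellular ROS to give green fluorescent DCF; imaged by confocal microscopy; green signal expressed as fold over non-treated control cells.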

Data set [2] relates to MCF7. In words: Induction of mitochondrial outer membrane damage in human MCF7 cells assessed as increase in mitochondrial depolarization by measuring increase in green fluorescence measured after 24 hrs by JC1 dye based confocal microscopy. It counts as cell-based. The procedure, abridged:
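MCF7 cells treated 24 h, then incubated with JC1 (green monomer emission 525 nm, red aggregate 590 nm); confocal imaging, depolarization expressed as J-monomer:J-aggregate ratio versus non-treated control.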

Data set [3] relates to MCF7. In words: Induction of ROS generation in human MCF7 cells assessed as increase in red fluorescence at IC50 measured after 24 hrs by MitoSox dye based confocal microscopy. It counts as functional, cell-based. The procedure, abridged: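 MCF7 cells exposed 24 h, then stained with MitoSox, which gives red fluorescence with sub-cellular superoxide; signal compared with non-treated control cells by confocal microscopy.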

For data set [4], the system named is MCF7. In words: Induction of apoptosis in human MCF7 cells assessed as reduction in caspase-3 expression measured after 24 hrs by Western blot analysis. It counts as functional, cell-based. In a few lines: (§1)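 MCF7 cells treated 24 h; whole-cell proteins separated by gel electrophoresis and Bcl-2 and caspase-3 detected by Western blot, compared with control cells.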

Data set [5] has as its system MCF7. Description: Induction of mitochondrial outer membrane damage in human MCF7 cells assessed as increase in mitochondrial depolarization by measuring reduction in red fluorescence measured after 24 hrs by TMRM dye based confocal microscopy. It counts as cell-based. The procedure, abridged:
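Mitochondrial damage probe: after 24 h exposure MCF7 cells loaded with TMRM, which stains undamaged mitochondria and is effluxed after damage; red fluorescence read by confocal microscopy against non-treated cells.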

Data set [6] in a line: Cytotoxicity against human RPE-1 cells assessed as reduction in cell viability measured after 24 hrs by MTT assay. The class given is toxicity, cell-based. Particulars: RPE-1 cells (TERT-RPE1).
Data set [7] concerns MCF7. In words: Induction of apoptosis in human MCF7 cells assessed as reduction in Bcl-2 expression measured after 24 hrs by Western blot analysis. It counts as functional, cell-based. The procedure, abridged: as §1
In data set [8] the test system is MCF7. Description: Induction of apoptosis in human MCF7 cells assessed as increase in red fluorescence at IC50 measured after 24 hrs by propidium iodide staining based confocal laser scanning microscopy. The class given is functional, cell-based. The procedure, abridged:
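Following 24 h treatment, MCF7 cells incubated with propidium iodide, which binds DNA of apoptotic and necrotic cells; red fluorescence read by confocal microscopy against non-treated cells.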

Data set [9] deals with MCF7. Description: Induction of mitochondrial outer membrane damage in human MCF7 cells assessed as morphological changes by measuring appearance of fragmented punctate structure at IC50 measured after 24 hrs by mitotracker red based confocal microscopy. It counts as cell-based.
Data set [10] concerns MCF7. Description: Cytotoxicity against human MCF7 cells assessed as reduction in cell viability measured after 24 hrs by MTT assay. It counts as functional, cell-based. The note with it: MCF7, 24 h. Background: Formazan colour is commonly taken as a measure of viable cells.
Data set [11] has as its system MCF7. In words: Induction of mitochondrial outer membrane damage in human MCF7 cells assessed as morphological changes by measuring elongated mitochondria at IC50 measured after 24 hrs by mitotracker red based confocal microscopy. It counts as cell-based.
Data set [12] relates to MCF7. In words: Induction of mitochondrial outer membrane damage in human MCF7 cells assessed as morphological changes by measuring appearance of threadlike structure at IC50 measured after 24 hrs by mitotracker red based confocal microscopy. The class given is cell-based.

For `COc1ccc2c(c1)c(CC(=O)OCCCCC[P+](c1ccccc1)(c1ccccc1)c1ccccc1)c(C)n2C(=O)c1ccc(Cl)cc1`, the “fold change (FC)” value with MCF7 [1] is listed as 2.4. The outcome in the data set on MCF7 [2], in the data set on MCF7 [3], with MCF7 [4], in the data set with MCF7 [5], in the data set with MCF7 [7] and in the data set on MCF7 [8] was Active. The outcome in the data set with MCF7 [9] was Active. In addition, the IC50 – broadly, the concentration needed to halve the response being measured – at 24 h in [6] is 22 µM. In addition, the IC50 with MCF7 [10] came out at 1 µM.

For `CC(C)Cc1ccc(C(C)C(=O)O)cc1` (stereo not drawn) [IBUPROFEN], the result in the data set with MCF7 [11], with MCF7 [12], in the data set on MCF7 [2] and with MCF7 [5] was Active. In addition, in the data set with MCF7 [1], the “fold change (FC)” value came to 1.3. Further, in [6], the IC50 at 24 h is over 40 µM. Besides, the half-inhibitory concentration (IC50) with MCF7 [10] is over 50 µM.

Consider `CC(C)Cc1ccc(C(C)C(=O)OCCCCC[P+](c2ccc(F)cc2)(c2ccc(F)cc2)c2ccc(F)cc2)cc1` (stereo not drawn), for which the IC50 at 24 h in data set [6] amounted to 35 µM. The concentration for half-maximal inhibition (IC50) with MCF7 [10] was over 50 µM.

With `COc1ccc([P+](CCCCCOC(=O)C(C)c2ccc(CC(C)C)cc2)(c2ccc(OC)cc2)c2ccc(OC)cc2)cc1` (stereo not drawn), in data set [6], the IC50 at 24 h was over 40 µM. In addition, the half-inhibitory concentration (IC50) in the data set with MCF7 [10] stood at 32 µM.

Turning to `CC(C)Cc1ccc(C(C)C(=O)OCCCCC[P+](c2ccccc2)(c2ccccc2)c2ccccc2)cc1` (stereo not drawn), in the data set with MCF7 [1], the “fold change (FC)” value is 3.2. For the same compound, the outcome in the data set on MCF7 [2], in the data set with MCF7 [3], in the data set on MCF7 [4], in the data set with MCF7 [5], with MCF7 [7] and in the data set with MCF7 [8] was Active. In addition, the result in the data set with MCF7 [9] was Active. In addition, in data set [6], the IC50 at 24 h was over 40 µM. In the data set with MCF7 [10], the IC50 is 10.3 µM.

For the compound `COc1ccc2c(c1)c(CC(=O)O)c(C)n2C(=O)c1ccc(Cl)cc1` [INDOMETHACIN], the outcome in the data set with MCF7 [11], in the data set on MCF7 [12], with MCF7 [2], in the data set with MCF7 [4], with MCF7 [5] and in the data set with MCF7 [7] was Active. Also, the “fold change (FC)” value in the data set with MCF7 [1] amounted to 2.4. Besides, in data set [6], the half-inhibitory concentration (IC50) at 24 h was over 40 µM. In addition, the IC50 in the data set with MCF7 [10] is over 50 µM.

Consider `COc1ccc2c(c1)c(CC(=O)OCCCCC[P+](c1ccc(C)cc1)(c1ccc(C)cc1)c1ccc(C)cc1)c(C)n2C(=O)c1ccc(Cl)cc1`, for which, in [6], the IC50 at 24 h is 10.2 µM. The IC50 in the data set with MCF7 [10] stood at 5.8 µM.

Turning to `Cc1ccc([P+](CCCCCOC(=O)C(C)c2ccc(CC(C)C)cc2)(c2ccc(C)cc2)c2ccc(C)cc2)cc1` (stereo not drawn), the half-maximal inhibitory concentration (IC50) at 24 h in data set [6] is over 40 µM. Further, the concentration for half-maximal inhibition (IC50) with MCF7 [10] came out at 25.6 µM.

Turning to `COc1ccc([P+](CCCCCOC(=O)Cc2c(C)n(C(=O)c3ccc(Cl)cc3)c3ccc(OC)cc23)(c2ccc(OC)cc2)c2ccc(OC)cc2)cc1`, the 50% inhibitory concentration (IC50) at 24 h in data set [6] came to 35.2 µM. Besides, the IC50 in the data set on MCF7 [10] is 4.5 µM.

As for `COc1ccc2c(c1)c(CC(=O)OCCCCC[P+](c1ccc(F)cc1)(c1ccc(F)cc1)c1ccc(F)cc1)c(C)n2C(=O)c1ccc(Cl)cc1`, in data set [6], the IC50 at 24 h is 11.2 µM. For the same compound, in the data set with MCF7 [10], the half-maximal inhibitory concentration (IC50) amounted to 25.7 µM.
